According to ChEMBL document CHEMBL2417507, “Synthesis and bioevaluation of some new isoniazid derivatives” (Bioorg Med Chem, 2013):
≈ marks a conversion by molar mass, not a printed value. Calls of active or inactive are those of the source. The calls are words filed in the database; no cut-off is given here.

Key:
[1] = test system: HCT-8; assay: Decrease in NAT1 gene expression in human HCT8 cells at 50 ug/mL after 24 hrs by RT-PCR analysis; assay type: ADME, cell-based; settings: hct-8, 24 h
[2] = test system: Klebsiella pneumoniae; assay: Antibacterial activity against Klebsiella pneumoniae 1756 assessed as growth inhibition at 1 mg/mL after 24 hrs by agar-disk diffusion technique; assay type: functional, organism-based
In short: (§1)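 Agar-disk diffusion, adapted: plates seeded with 0.5 McFarland suspension prepared from 24 h cultures; 5 µL of a 1 mg/mL compound solution spotted onto the seeded solid medium; incubated 24 h at 37 °C. Stocks made in DMSO.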

[3] = test system: HCT-8; assay: Induction of apoptosis in human HCT8 cells assessed as early apoptotic cells at 50 ug/mL after 24 hrs by Annexin V-FITC and propidium iodide staining-based flow cytometric analysis (reference value: 1.57%); assay type: cell-based; settings: hct-8, 24 h
[4] = test system: Escherichia coli; assay: Antibacterial activity against Escherichia coli 1777 assessed as growth inhibition at 1 mg/mL after 24 hrs by agar-disk diffusion technique; assay type: functional, organism-based; in short: as §1
[5] = test system: Pseudomonas aeruginosa; assay: Antibacterial activity against Pseudomonas aeruginosa 165 assessed as growth inhibition at 1 mg/mL after 24 hrs by agar-disk diffusion technique; assay type: functional, organism-based; in short: as §1
[6] = test system: Radical scavenging activity; assay: Antioxidant activity assessed as DPPH radical scavenging activity at 0.1 mg/mL after 30 mins under dark conditions by spectrophotometric analysis relative to control; assay type: functional
In short: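 Compounds dissolved in methanol at 0.1 mg/mL; 0.2 mL mixed with 1.8 mL of 2 × 10^-4 M DPPH in methanol and kept in the dark 30 min. Absorbance read at 517 nm. The blank was DPPH plus methanol. TAC (%) = (Abs initial − Abs 30 min)/Abs initial × 100.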

[7] = test system: Citrobacter koseri; assay: Antibacterial activity against Citrobacter koseri 1742 assessed as growth inhibition at 1 mg/mL after 24 hrs by agar-disk diffusion technique; assay type: functional, organism-based; in short: as §1
[8] = test system: Pseudomonas aeruginosa; assay: Antibacterial activity against Pseudomonas aeruginosa ATCC 27853 assessed as growth inhibition at 1 mg/mL after 24 hrs by agar-disk diffusion technique; assay type: functional, organism-based; in short: as §1
[9] = Induction of apoptosis in human HCT8 cells assessed as viable cells at 50 ug/mL after 24 hrs by Annexin V-FITC and propidium iodide staining-based flow cytometric analysis (reference value: 87.7%); assay type: cell-based, HCT-8; settings: read-out: Activity
[10] = test system: HCT-8; assay: Cell cycle arrest in human HCT8 cells assessed as accumulation at G2/M phase at 50 ug/mL after 24 hrs by propidium iodide staining-based flow cytometric analysis (reference value: 13.83%); assay type: ADME; settings: hct-8, 24 h
[11] = test system: HCT-8; assay: Induction of apoptosis in human HCT8 cells assessed as necrotic cells at 50 ug/mL after 24 hrs by Annexin V-FITC and propidium iodide staining-based flow cytometric analysis (reference value: 7.73%); assay type: cell-based; settings: hct-8, 24 h
[12] = test system: HCT-8; assay: Cell cycle arrest in human HCT8 cells assessed as accumulation at S phase at 50 ug/mL after 24 hrs by propidium iodide staining-based flow cytometric analysis (reference value: 39.43%); assay type: ADME; settings: hct-8, 24 h
[13] = test system: Acinetobacter baumannii; assay: Antibacterial activity against Acinetobacter baumannii 122 assessed as growth inhibition at 1 mg/mL after 24 hrs by agar-disk diffusion technique; assay type: functional, organism-based; in short: as §1
[14] = test system: Staphylococcus hominis; assay: Antibacterial activity against Staphylococcus hominis 1813 assessed as growth inhibition at 1 mg/mL after 24 hrs by agar-disk diffusion technique; assay type: functional, organism-based; in short: as §1
[15] = test system: HCT-8; assay: Cell cycle arrest in human HCT8 cells assessed as accumulation at G0/G1 phase at 50 ug/mL after 24 hrs by propidium iodide staining-based flow cytometric analysis (reference value: 46.43%); assay type: ADME; settings: hct-8, 24 h
[16] = test system: Pseudomonas aeruginosa; assay: Antibacterial activity against Pseudomonas aeruginosa 1144 assessed as growth inhibition at 1 mg/mL after 24 hrs by agar-disk diffusion technique; assay type: functional, organism-based; in short: as §1
[17] = test system: Staphylococcus aureus; assay: Antibacterial activity against Staphylococcus aureus assessed as growth inhibition at 1 mg/mL after 24 hrs by agar-disk diffusion technique; assay type: functional, organism-based; in short: as §1
[18] = test system: Enterococcus faecalis; assay: Antibacterial activity against Enterococcus faecalis 2920 assessed as growth inhibition at 1 mg/mL after 24 hrs by agar-disk diffusion technique; assay type: functional, organism-based; in short: as §1
[19] = test system: Enterobacter cloacae; assay: Antibacterial activity against Enterobacter cloacae 1845 assessed as growth inhibition at 1 mg/mL after 24 hrs by agar-disk diffusion technique; assay type: functional, organism-based; in short: as §1
[20] = test system: Acinetobacter baumannii; assay: Antibacterial activity against Acinetobacter baumannii 135 assessed as growth inhibition at 1 mg/mL after 24 hrs by agar-disk diffusion technique; assay type: functional, organism-based; in short: as §1
[21] = test system: Mycobacterium tuberculosis; assay: Antimycobacterial activity against Mycobacterium tuberculosis after 8 days by micro plate Alamar Blue assay; assay type: functional; settings: 192 h
In short: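 Clinical M. tuberculosis strain grown in Middlebrook 7H9 broth. Compounds were dissolved in DMSO and serially diluted twofold on the plate, final 25 to 0.012 µg/mL. Plates were sealed and held 8 days at 37 °C. Alamar Blue with 10% Tween 80 (1:1) was then added for another 24 h at 37 °C. MIC was the lowest concentration preventing the blue-to-pink change.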

[22] = test system: Morganella morganii; assay: Antibacterial activity against Morganella morganii 2810 assessed as growth inhibition at 1 mg/mL after 24 hrs by agar-disk diffusion technique; assay type: functional, organism-based; in short: as §1
[23] = test system: Acinetobacter baumannii; assay: Antibacterial activity against Acinetobacter baumannii 125 assessed as growth inhibition at 1 mg/mL after 24 hrs by agar-disk diffusion technique; assay type: functional, organism-based; in short: as §1
[24] = test system: HCT-8; assay: Induction of apoptosis in human HCT8 cells assessed as late apoptotic cells at 50 ug/mL after 24 hrs by Annexin V-FITC and propidium iodide staining-based flow cytometric analysis (reference value: 2.97%); assay type: cell-based; settings: hct-8, 24 h
[25] = test system: HCT-8; assay: Decrease in NAT2 gene expression in human HCT8 cells at 50 ug/mL after 24 hrs by RT-PCR analysis; assay type: ADME, cell-based; settings: hct-8, 24 h
[26] = test system: Acinetobacter baumannii; assay: Antibacterial activity against Acinetobacter baumannii 247 assessed as growth inhibition at 1 mg/mL after 24 hrs by agar-disk diffusion technique; assay type: functional, organism-based; in short: as §1
[27] = test system: Proteus mirabilis; assay: Antibacterial activity against Proteus mirabilis 1751 assessed as growth inhibition at 1 mg/mL after 24 hrs by agar-disk diffusion technique; assay type: functional, organism-based; in short: as §1
[28] = test system: Acinetobacter baumannii; assay: Antibacterial activity against Acinetobacter baumannii 192 assessed as growth inhibition at 1 mg/mL after 24 hrs by agar-disk diffusion technique; assay type: functional, organism-based; in short: as §1
[29] = test system: HCT-8; assay: Increase in NAT1 gene expression in human HCT8 cells at 50 ug/mL after 24 hrs by RT-PCR analysis; assay type: ADME, cell-based; settings: hct-8, 24 h
[30] = test system: HCT-8; assay: Increase in NAT2 gene expression in human HCT8 cells at 50 ug/mL after 24 hrs by RT-PCR analysis; assay type: ADME, cell-based; settings: hct-8, 24 h
[31] = test system: Acinetobacter baumannii; assay: Antibacterial activity against Acinetobacter baumannii 136 assessed as growth inhibition at 1 mg/mL after 24 hrs by agar-disk diffusion technique; assay type: functional, organism-based; in short: as §1
[32] = test system: Pseudomonas putida; assay: Antibacterial activity against Pseudomonas putida 160 assessed as growth inhibition at 1 mg/mL after 24 hrs by agar-disk diffusion technique; assay type: functional, organism-based; in short: as §1

SMILES | growth inhibition (GI) [2] | Activity [3] [%] | growth inhibition (GI) [5] | TAC [6] [%] | growth inhibition (GI) [8] | viability at 24 h, 50 ug/mL [9] [%] | Activity [10] [%] | Activity [11] [%] | Activity [12] [%] | Activity [15] [%] | growth inhibition (GI) [16] | growth inhibition (GI) [19] | growth inhibition (GI) [20] | MIC [21] [µg/mL] | growth inhibition (GI) [22] | Activity [24] [%] | Activity [25] | growth inhibition (GI) [27] | growth inhibition (GI) [31] | growth inhibition (GI) [32] | further results
NNC(=O)c1ccncc1 [ISONIAZID] | inactive | 1.95 | inactive | 90 | inactive | 71.5 | 15.01 | 17.9 | 38.48 | 44.12 | inactive | Active | Active | 0.098 (≈ 0.715 µM) | inactive | 8.56 | Toxic | inactive |  |  | Activity [1]: Toxic; growth inhibition (GI) [4]: inactive; growth inhibition (GI) [7]: inactive; growth inhibition (GI) [13]: inactive; growth inhibition (GI) [14]: inactive; growth inhibition (GI) [17]: inactive; growth inhibition (GI) [18]: inactive; growth inhibition (GI) [23]: inactive; growth inhibition (GI) [26]: inactive; growth inhibition (GI) [28]: Active
Cc1ccc(/C=C/C(N)(S)NNC(=O)c2ccncc2)cc1 (stereo unspecified) |  | 1.16 | Active | 12.5 | inactive | 54.3 | 11.15 | 28.5 | 13.1 | 72.35 | Active | Active | Active | 0.781 (≈ 2.48 µM) |  | 16 |  | inactive | Active | Active | Activity [29]: Toxic; Activity [30]: Toxic; growth inhibition (GI) [14]: Active; growth inhibition (GI) [17]: Active; growth inhibition (GI) [26]: inactive; growth inhibition (GI) [28]: inactive
CCOc1ccc(/C=C/C(N)(S)NNC(=O)c2ccncc2)cc1 (stereo unspecified) | inactive | 5.81 |  | 25.7 | inactive | 44.2 | 17.5 | 28.3 | 22.43 | 58.14 | Active | inactive | Active | 0.781 (≈ 2.27 µM) | inactive | 21.6 |  |  | Active | Active | Activity [29]: Toxic; growth inhibition (GI) [4]: inactive; Activity [30]: Toxic
Cc1ccc(/C=C/C(N)=S)cc1 | inactive | 7.11 | inactive | 25.7 | inactive | 59.8 | 47.84 | 18.4 | 26.63 | 24.16 | Active |  | Active |  | inactive | 14.7 | Toxic | inactive | Active | Active | Activity [1]: Toxic; growth inhibition (GI) [23]: inactive; growth inhibition (GI) [26]: inactive
COc1ccc(/C=C/C(N)(S)NNC(=O)c2ccncc2)cc1 (stereo unspecified) |  | 1.29 | Active | 14 |  | 70.7 | 13.78 | 18.2 | 37.52 | 48.85 | Active | Active | Active | 1.56 (≈ 4.73 µM) |  | 9.83 | Toxic | inactive | Active | Active | Activity [1]: Toxic
COc1ccc(/C=C/C(N)=S)cc1 | inactive | 3.09 | inactive | 60 | inactive | 63.8 | 23.56 | 20.3 | 23.26 | 54.61 | Active |  | Active |  | inactive | 12.9 | Toxic | inactive | Active | Active | Activity [1]: Toxic; growth inhibition (GI) [4]: Active; growth inhibition (GI) [23]: inactive; growth inhibition (GI) [26]: inactive
CCOc1ccc(/C=C/C(N)=S)cc1 | inactive | 1.56 |  | 37.9 | Active | 70.1 | 15.41 | 14.8 | 22.57 | 61.33 | Active | Active | Active |  | Active | 13.6 | Toxic | Active | Active | Active | growth inhibition (GI) [7]: Active; growth inhibition (GI) [18]: Active; growth inhibition (GI) [23]: inactive; growth inhibition (GI) [26]: inactive; growth inhibition (GI) [28]: Active
NC(S)(/C=C/c1ccccc1)NNC(=O)c1ccncc1 (stereo unspecified) |  | 0.95 |  | 88.2 | Active | 67.9 | 18.72 | 18.9 | 25.9 | 59.95 | Active | Active | Active | 0.391 (≈ 1.3 µM) |  | 12.2 |  |  | Active | Active | Activity [29]: Toxic; growth inhibition (GI) [7]: Active; Activity [30]: Toxic; growth inhibition (GI) [14]: Active; growth inhibition (GI) [17]: Active; growth inhibition (GI) [28]: Active
